According to ChEMBL document CHEMBL1135790, “2-Substituted 4-(thio)chromenone 6-O-sulfamates: potent inhibitors of human steroid sulfatase” (J Med Chem, 2002):

Tests used:
[1] = Rate constant of inactivation
Steryl-sulfatase = target: T1, Steryl-sulfatase (Homo sapiens, UniProt P08842); assay: Inhibitory activity against purified human steroid sulfatase (STS)
T1 sequence (P08842 whole entry): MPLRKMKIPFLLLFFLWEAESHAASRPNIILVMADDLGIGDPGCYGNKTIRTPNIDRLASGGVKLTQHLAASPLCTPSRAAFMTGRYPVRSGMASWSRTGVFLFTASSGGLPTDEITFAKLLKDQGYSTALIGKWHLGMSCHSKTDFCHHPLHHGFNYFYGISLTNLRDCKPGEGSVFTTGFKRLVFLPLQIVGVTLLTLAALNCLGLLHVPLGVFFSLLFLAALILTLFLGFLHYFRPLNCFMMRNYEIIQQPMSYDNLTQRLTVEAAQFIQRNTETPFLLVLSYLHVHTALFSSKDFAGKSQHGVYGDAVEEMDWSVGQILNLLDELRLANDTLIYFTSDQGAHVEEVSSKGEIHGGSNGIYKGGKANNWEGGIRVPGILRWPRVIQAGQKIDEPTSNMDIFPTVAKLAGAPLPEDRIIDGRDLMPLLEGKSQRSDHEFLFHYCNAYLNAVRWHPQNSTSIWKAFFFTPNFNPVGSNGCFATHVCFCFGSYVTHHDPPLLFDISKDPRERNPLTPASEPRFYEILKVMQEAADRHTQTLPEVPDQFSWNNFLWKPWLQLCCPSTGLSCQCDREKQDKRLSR
Summary of the method: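 Human STS from stably transfected recombinant CHO cells, microsomal fraction solubilized in Triton X-100 and purified by chromatography to >95%. Enzyme (0.6 units) mixed with 4-MUS, 0.75 mM before mixing, in 0.1 M Tris-HCl pH 7.5, 0.1% Triton. Compounds at graded concentrations from ethanol stocks (final ethanol ≤2%). Incubation 60 min, 37 °C. Stopped with 0.2 M NaOH. Fluorescence ex 355/em 448 nm. IC50 from nonlinear regression; mean of triplicates.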

[2] = Inhibition constant as dissociation constant of the noncovalent (STS) enzyme-inhibitor complex; assay type: ADME
Summary of the method: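 Human placental microsomes (about 10 mg/mL protein) preincubated with inhibitor dilutions in 0.1 M Tris-HCl pH 7.5 for 1-20 min. Free inhibitor removed with dextran-coated charcoal. Residual activity measured in the supernatant with 4-MUS (1.5 mM before mixing), 20 min at 37 °C, stopped with NaOH, ex 355/em 460 nm. kapp from double-exponential fits. KI and kinact from a double-reciprocal plot of kapp against inhibitor concentration.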

[3] = Ratio of kinact (rate constant of inactivation) to that of KI (inhibition constant) indicates efficacy of irreversible inhibition.

Structure (SMILES) | kinact [1] | IC50 (Steryl-sulfatase) | Ki [2] | K inact/Ki [3]
NS(=O)(=O)Oc1ccc2c(c1)C(=O)CC(C13CC4CC(CC(C4)C1)C3)O2 (centres undefined) | 0.017 s⁻¹ | 0.14 µM | 1.86 µM | 
NS(=O)(=O)Oc1ccc2c(c1)C(=O)CC(C1CCCCC1)O2 (centres undefined) |  | 0.28 µM |  | 
NS(=O)(=O)Oc1ccc2oc(CCc3ccccc3)cc(=O)c2c1 |  | 0.19 µM |  | 
NS(=O)(=O)Oc1ccc2oc(Cc3ccccc3)cc(=O)c2c1 |  | 1.62 µM |  | 
NS(=O)(=O)Oc1ccc2sc(-c3ccccc3)cc(=O)c2c1 |  | 0.062 µM |  | 
CC(C)(C)c1cc(=O)c2cc(OS(N)(=O)=O)ccc2s1 |  | 0.0056 µM |  | 
NS(=O)(=O)Oc1ccc2c(=O)cc(C3CCCCC3)oc2c1 | 0.02 s⁻¹ | 6.33 µM | 24 µM | 
NS(=O)(=O)Oc1ccc2oc(/C=C/c3ccccc3)cc(=O)c2c1 |  | 1.62 µM |  | 
CCCc1cc(=O)c2cc(OS(N)(=O)=O)ccc2o1 |  | 0.722 µM |  | 
NS(=O)(=O)Oc1ccc2oc(C3CCCCCCCCCCC3)cc(=O)c2c1 | 0.04 s⁻¹ | 0.045 µM | 1.1 µM | 
NS(=O)(=O)Oc1ccc2c(c1)C(=O)CC(c1ccccc1)O2 (centres undefined) |  | 2.58 µM |  | 
CC1(C)C(c2cc(=O)c3cc(OS(N)(=O)=O)ccc3o2)C1(C)C |  | 0.045 µM |  | 
CC(C)(C)c1cc(=O)c2cc(OS(N)(=O)=O)ccc2o1 | 0.07 s⁻¹ | 0.022 µM | 0.9 µM | 
NS(=O)(=O)Oc1ccc2oc(-c3ccccc3)cc(=O)c2c1 |  | 0.672 µM |  | 
CCCc1cc(=O)c2ccc(OS(N)(=O)=O)cc2o1 |  | > 100 µM |  | 
NS(=O)(=O)Oc1ccc2oc(C3C4CC5CC3CC5C4)cc(=O)c2c1 (centres undefined) | 0.042 s⁻¹ | 0.011 µM | 0.22 µM | 
NS(=O)(=O)Oc1ccc2c(=O)c(C3CCCCC3)coc2c1 | 0.07 s⁻¹ | 0.05 µM | 1.2 µM | 
NS(=O)(=O)Oc1ccc2c(=O)c(-c3ccccc3)coc2c1 |  | 0.437 µM |  | 
CCCCCCCCCc1cc(=O)c2cc(OS(N)(=O)=O)ccc2o1 | 0.006 s⁻¹ | 0.403 µM | 1.7 µM | 0.35 10e4 M-1 s-1
CCCCCCCCC(C)(C)c1cc(=O)c2cc(OS(N)(=O)=O)ccc2o1 |  | 0.078 µM |  | 
NS(=O)(=O)Oc1ccc2c(c1)C(O)CC(C13CC4CC(CC(C4)C1)C3)O2 (centres undefined) |  | 0.291 µM |  | 
NS(=O)(=O)Oc1ccc2oc(C3CCCCC3)cc(=O)c2c1 | 0.035 s⁻¹ | 0.062 µM | 1 µM | 
NS(=O)(=O)Oc1ccc2sc(C34CC5CC(CC(C5)C3)C4)cc(=O)c2c1 | 0.115 s⁻¹ | 0.00034 µM | 0.21 µM | 
NS(=O)(=O)Oc1ccc2c(c1)CCC(C1CCCCC1)O2 (centres undefined) | 0.016 s⁻¹ | 11.2 µM | 32 µM | 
NS(=O)(=O)Oc1ccc2c(c1)C(O)CC(C1CCCCC1)O2 (centres undefined) | 0.018 s⁻¹ | 24.3 µM | 53.7 µM | 
NS(=O)(=O)Oc1ccc2oc(C3CCCC3)cc(=O)c2c1 | 0.011 s⁻¹ | 0.134 µM | 0.73 µM | 
CCCCCC12CCC(c3cc(=O)c4cc(OS(N)(=O)=O)ccc4o3)(CC1)CC2 | 0.074 s⁻¹ | 0.011 µM | 0.5 µM | 
